Columns and labels:
[1] = tested on: Cowpox virus; assay: Antiviral activity against cowpox virus in HFF cells by plaque reduction assay; format: functional, organism-based
[2] = tested on: Vaccinia virus; assay: Antiviral activity against vaccinia virus in HFF cells by plaque reduction assay; format: functional, organism-based; conditions: Orthopoxvirus vaccinia
[3] = tested on: Cowpox virus; assay: Antiviral activity against TK+ cowpox virus delta crmA in HFF cells; format: functional, organism-based
[4] = tested on: HFF; assay: Cytotoxicity against HFF cells by neutral red uptake assay; format: functional; conditions: Homo sapiens
Method in brief: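 Uninfected HFF cells are incubated with various drug concentrations for 7 days at 37 °C. Viability is read by Neutral Red uptake. CC50 is the concentration that reduces uptake by 50%.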

[5] = tested on: Cowpox virus; assay: Antiviral activity against TK- cowpox virus TK:GFP lacZ in HFF cells; format: functional, organism-based

## N#CC1=C(N)OC2=C(C(=O)CCC2)C1c1cn([C@H]2C[C@@H](O)[C@@H](CO)O2)c(=O)[nH]c1=O (stereo not given in full)
[1]
  EC50: 2 µM
[2]
  EC50: 4.6 µM
[3]
  EC50: 0.8 µM
[4]
  CC50: > 300 µM
[5]
  EC50: 28 µM

## Nc1ccn(C[C@@H](CO)OCP(=O)(O)O)c(=O)n1 [CIDOFOVIR]
[1]
  EC50: 40 µM
[2]
  EC50: 24 µM
[3]
  EC50: 3.3 µM
[4]
  CC50: > 317 µM
[5]
  EC50: 5.2 µM

## O=c1[nH]c(=O)n([C@H]2C[C@H](O)[C@@H](CO)O2)cc1I [IDOXURIDINE]
[1]
  EC50: 2 µM
[2]
  EC50: 6 µM
[3]
  EC50: 0.4 µM
[4]
  CC50: > 260 µM
[5]
  EC50: 27 µM

Reference: ChEMBL document CHEMBL1138928, “Toward orthopoxvirus countermeasures: a novel heteromorphic nucleoside of unusual structure” (J Med Chem, 2006)
